Assay results as given in ChEMBL document CHEMBL1122666, “Bile acids with a cyclopropyl-containing side chain. 1. Preparation and properties of 3 alpha, 7 beta-dihydroxy-22,23-methylene-5 beta-cholan-24-oic acid” (J Med Chem, 1984).
In brackets after ≈: the same amount, converted by molar mass.

How the values were obtained:
[1] = species on record: Rattus norvegicus; assay: Compound was evaluated for Phospholipid secretion; type: functional
Procedure, shortened: (§1)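 Male Sprague–Dawley rats (300-330 g) were anesthetized with ethyl carbamate and the bile was collected. Bile acids were given i.v. as sodium salts via the femoral vein at 50 mg per animal, five rats per group, and bile was sampled at 15-min intervals. Flow volume and bile acid, cholesterol and phospholipid concentrations were measured by enzymatic assays. Controls were five rats; values are mean ± SD.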

[2] = species on record: Rattus norvegicus; assay: Compound was evaluated for Percent hepatic uptake; type: functional
Procedure, shortened: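 Single-pass isolated perfused rat liver; perfusate Krebs-Ringer bicarbonate pH 7.4 with glucose and 3% w/v fatty-acid-free bovine serum albumin, Evans blue (1 mg/g liver) as flow/recovery marker. 200 μL of 10-µmol/L bile acid injected; outflow collected at 10-s intervals, bile acid measured enzymatically (3α-hydroxysteroid dehydrogenase), Evans blue at 610 nm. Outflow corrected for Evans blue; uptake = 100% − outflow.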

[3] = species on record: Rattus norvegicus; assay: Compound was evaluated for Bile acid secretion; type: functional; procedure, shortened: as §1
[4] = Compound was evaluated for physico-chemical property of Constant, pKa; type: physicochemical
[5] = species on record: Rattus norvegicus; assay: Compound was evaluated for Bile flow; type: functional; procedure, shortened: as §1
[6] = Compound was evaluated for physico-chemical property of Critical micellar concentration (CMC); type: ADME
Procedure, shortened: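 For the CMC, sodium salt solutions from 0.1 to 100 mmol were adjusted to pH 8.00 with NaOH and rotated for 1 day at room temperature in the dark with excess Azulene or Orange OT dye. After 0.22-µm filtration, absorbance was read at 580 or 490 nm and plotted against bile salt concentration. Values are mean ± SD of five determinations.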

[7] = target: Serum albumin (Homo sapiens) (UniProt P02768); assay: Compound was evaluated for Albumin affinity constant
[8] = Compound was evaluated for physico-chemical property of Water solubility (bile acid) at 25 degree C; type: ADME
Procedure, shortened: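 For solubility, solutions were held for 1 month, filtered through 0.22 µm, and methanol was added to prevent crystallization. Dissolved bile acid was quantified enzymatically with 3α-hydroxysteroid dehydrogenase.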

[9] = species on record: Rattus norvegicus; assay: Compound was evaluated for Cholesterol secretion; type: functional; procedure, shortened: as §1

Row | Compound | Secretion [1] | Intake [2] | Secretion [3] | pKa [4] | Bile flow [5] | CMC [6] | Affinity constant [7] | solubility [8] | Secretion [9]
1 | CC(C1CC1C(=O)O)C1CC[C@H]2[C@@H]3[C@@H](O)CC4C[C@H](O)CCC4(C)[C@H]3CCC12C (some centres not stated) | 9.5 µM/h/kg | 46% | 97 µM/h/kg | 5.01 | 1.68 mL/h | 15.5 mM | 68000 l M-1 | 11.8 µM (≈ 4.77 µg/mL) | 2.7 µM/h/kg
2 | C[C@H](CCC(=O)O)[C@H]1CC[C@H]2[C@@H]3[C@@H](O)C[C@@H]4C[C@H](O)CC[C@]4(C)[C@H]3CC[C@]12C [URSODIOL] | 6.47 µM/h/kg | 50% | 98 µM/h/kg | 5.08 | 1.08 mL/h | 19 mM | – | 9 µM (≈ 3.53 µg/mL) | 2.12 µM/h/kg
